Assay outcomes from PubChem.
Rows were chosen to be rich in hits. Some 3.7% of all compounds tested hit in one or more screens of this group.
hERG rescue – compounds protecting human hERG from proarrhythmic drug block | activation (rescue from dofetilide block), less the hit threshold, % at 10 µM | AID 1511 | 310,000 compounds, 0.51% hits | Q12809 | CHO-hERG, FluxOR thallium flux, dofetilide IC70 present;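 active means activation above the mean of controls blocked by dofetilide plus 5 SD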;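 further: thallium influx through hERG after potassium depolarization seen as dye fluorescence rise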
Kir21 inh – blocks the mouse Kir2.1 inward-rectifier potassium channel; HEK293-Kir2.1, FluxOR thallium flux fluorescence; active compounds read low; P35561; 310,000 compounds, 0.85% hits; B-score at 10 µM;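 active means fluorescence ratio B-score at or below minus 3 SD of library scores, with starting-brightness B-score within 2 SD, cut at about -4.2 in these data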;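 further: channel flux triggered by added potassium and thallium sulfate stimulus; B-score of peak minus minimum fluorescence over baseline after thallium stimulus; more negative B-score means stronger Kir2.1 block with less thallium influx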
KCNQ1 block – inhibitors of human KCNQ1 potassium channel. CHO-K1 KCNQ1, FluxOR thallium flux fluorescence; active compounds read high. B-score at 10 µM. 310,000 compounds, 1.3% hits. AID 2642;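 active means compounds whose thallium flux B-score, printed positive for inhibition, exceeds three library SD while starting fluorescence stays within three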;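 further: channel opened by potassium depolarization with thallium stimulus after 20 min compound exposure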
KCNK9 block – human KCNK9 channel inhibition; B-score at 10 µM; 310,000 compounds, 1.2% hits; HEK293 KCNK9, FluxOR thallium flux fluorescence; active compounds read low;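 active means ratio B-score over 3 SD below the library mean, with starting fluorescence within 5 SD of its mean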;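 further: negative B-score means less thallium flux so channel inhibition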
Target sequence (Q9NPC2 whole entry, looked up): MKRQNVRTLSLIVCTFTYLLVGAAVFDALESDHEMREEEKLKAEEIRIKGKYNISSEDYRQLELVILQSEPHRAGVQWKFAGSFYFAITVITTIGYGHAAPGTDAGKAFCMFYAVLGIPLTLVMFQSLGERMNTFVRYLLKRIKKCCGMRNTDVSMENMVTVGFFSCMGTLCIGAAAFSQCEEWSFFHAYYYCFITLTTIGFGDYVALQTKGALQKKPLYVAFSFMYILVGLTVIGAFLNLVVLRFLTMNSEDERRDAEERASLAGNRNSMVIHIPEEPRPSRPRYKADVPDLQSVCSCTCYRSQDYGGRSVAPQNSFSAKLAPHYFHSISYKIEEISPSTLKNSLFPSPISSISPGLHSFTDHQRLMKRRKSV
KCNQ1 act – potentiators or activators of human KCNQ1 potassium channel | P51787 | CHO-K1 KCNQ1, thallium flux FluxOR fluorescence; active compounds read high | B-score at 10 µM | 310,000 compounds, 0.35% hits;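 active means fluorescence ratio B-score, a plate-corrected score, at least three library SD, with initial intensity B-score within 5 SD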
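System: Stable KCNQ1 CHO-K1 line | Incubation: 90 min dye loading and 20 min compound exposure, both at room temperature | Measure: Ratio B score | Medium: Assay buffer for compound exposure, DMSO matched across wells | Compound dosing: Single-concentration screen | Probe or stimulus: K+/Tl+ depolarizing stimulus | Measured by: Kinetic FluxOR fluorescence, 10 s baseline plus 110 s post-stimulus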
KCNK3 block – human KCNK3 channel inhibition, primary screen. CHO-KCNK3 thallium flux, FluxOR fluorescence; active compounds read low. 340,000 compounds, 0.84% hits. AID 602410. B-score at 10 µM. O14649;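 active means B-score under library mean minus 4 SD, starting fluorescence ratio at most library mean plus 5 SD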;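 further: more negative B-score means stronger inhibition of thallium flux through KCNK3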
An asterisk follows results filed as active.

What do the screens show for `CC(C)(C)c1ccc(OCc2ccc(C(=O)N/N=C/c3ccc([N+](=O)[O-])cc3)o2)cc1`?
hERG rescue: -15.1; Kir21 inh: -1.35; KCNQ1 block: 7*; KCNK9 block: inactive; KCNQ1 act: inactive; KCNK3 block: inactive

How did COc1cccc(N2CCN(C(=O)c3cc4cc(Cl)ccc4[nH]3)CC2)c1 do in these assays?
hERG rescue: -8.8; Kir21 inh: -0.01; KCNQ1 block: inactive; KCNK9 block: inactive; KCNQ1 act: inactive; KCNK3 block: inactive

Results for CCn1c(SCC(=O)Nc2nc3ccc(C)cc3s2)nc2c(c1=O)SC(C)C2 (stereo unspecified) ?
hERG rescue: -8.9; Kir21 inh: -0.06; KCNQ1 block: inactive; KCNK9 block: inactive; KCNQ1 act: inactive; KCNK3 block: -11*

Results for CCOC(=O)c1c(C)[nH]c(C(=O)CN(C)CC(=O)Nc2ccccc2C(F)(F)F)c1C ?
KCNK3 block: -8.77*

Results for COCCCNCCCOc1ccc(Cl)cc1C(C)(C)C ?
hERG rescue: -10.0; Kir21 inh: -5.09*; KCNQ1 block: inactive; KCNK9 block: inactive; KCNQ1 act: inactive; KCNK3 block: inactive

What do the screens show for `CCOC(=O)C[C@H]1c2ccccc2S(=O)(=O)N1Cc1cccc(C(F)(F)F)c1`?
hERG rescue: -9.3; Kir21 inh: -4.49*; KCNQ1 block: inactive; KCNK9 block: inactive; KCNQ1 act: inactive; KCNK3 block: inactive

Results for Cc1ccccc1OCCNc1cc(N2CCNCC2)ccc1[N+](=O)[O-] ?
hERG rescue: -22.6; Kir21 inh: -8.09*; KCNQ1 block: inactive; KCNK9 block: inactive; KCNQ1 act: inactive

Results for NS(=O)(=O)c1ccc(CCNC(=O)CSc2ccc3ccccc3c2)cc1 ?
hERG rescue: 10.8*; Kir21 inh: 0.78; KCNQ1 block: inactive; KCNK9 block: inactive; KCNQ1 act: inactive; KCNK3 block: inactive

What do the screens show for `COc1cc(/C=N/N(c2ccccc2)c2ccccc2)ccc1O`?
hERG rescue: -2.3; Kir21 inh: -1.68; KCNQ1 block: 11*; KCNK9 block: inactive; KCNQ1 act: inactive; KCNK3 block: inactive

What do the screens show for `CC(=N/O)/C(C)=N\NC(=O)c1ccccn1`?
hERG rescue: -16.2; Kir21 inh: -2.29; KCNQ1 block: 8*; KCNK9 block: inactive; KCNQ1 act: inactive; KCNK3 block: inactive

How did CCn1ncc(Cl)c1C(=O)NC(=S)Nc1ccccc1Br do in these assays?
hERG rescue: 34.6*; Kir21 inh: -0.24; KCNQ1 block: inactive; KCNK9 block: inactive; KCNQ1 act: 26*; KCNK3 block: inactive

How did O=C(COC(=O)c1cc(Cl)ccc1[N+](=O)[O-])NCc1ccc(Cl)cc1Cl do in these assays?
hERG rescue: -9.9; Kir21 inh: 1.16; KCNQ1 block: inactive; KCNK9 block: -7.3*; KCNQ1 act: inactive; KCNK3 block: inactive

How did O=C(c1ccc(-c2ccccc2Cl)o1)N1CCC1 do in these assays?
KCNK3 block: inactive

How did CC(C)c1ccc(C2C3=C(CC(C)(C)CC3=O)NC3=C2C(=O)c2ccccc23)cc1 (stereo unspecified) do in these assays?
hERG rescue: -6.6; Kir21 inh: -0.56; KCNQ1 block: 11*; KCNK9 block: inactive; KCNQ1 act: inactive; KCNK3 block: inactive

Results for COC(=O)c1cc2occc2n1Cc1ccc(Cl)cc1 ?
hERG rescue: -15.1; Kir21 inh: -0.19; KCNQ1 block: inactive; KCNK9 block: inactive; KCNQ1 act: inactive; KCNK3 block: inactive

What do the screens show for `CC(Oc1ccccc1)c1ccnn1S(=O)(=O)c1ccccc1` (stereo unspecified)?
hERG rescue: -5.3; Kir21 inh: -8.57*; KCNQ1 block: inactive; KCNK9 block: inactive; KCNQ1 act: inactive; KCNK3 block: inactive

What do the screens show for `COC(=O)CN(c1ccc(F)cc1)S(=O)(=O)c1ccccc1`?
hERG rescue: -5.3; Kir21 inh: -3.56; KCNQ1 block: inactive; KCNK9 block: inactive; KCNQ1 act: inactive; KCNK3 block: inactive

Results for CSc1ccc2c(c1)C(N1CCN(C)CC1)Cc1ccccc1S2 (stereo unspecified) ?
hERG rescue: -25.1; Kir21 inh: -7.91*; KCNQ1 block: inactive; KCNK9 block: inactive; KCNQ1 act: inactive; KCNK3 block: inactive

Results for C=CCn1c(COc2ccccc2)nc2ccccc21 ?
hERG rescue: -10.1; Kir21 inh: -1.53; KCNQ1 block: inactive; KCNK9 block: inactive; KCNQ1 act: inactive; KCNK3 block: inactive

Results for O=C(c1ccccc1SCc1ccccc1)N1CCCCCC1 ?
hERG rescue: -14.5; Kir21 inh: -4.5*; KCNQ1 block: inactive; KCNK9 block: inactive; KCNQ1 act: inactive; KCNK3 block: inactive

Results for Cc1ccc(NC(=O)c2ncn(CCCNCCCc3ccccc3)n2)cc1C ?
KCNK3 block: inactive

What do the screens show for `O=C(NCCc1ccncc1)c1ccc2nc(Cc3cccc(Cl)c3)oc2c1`?
hERG rescue: -18.2; Kir21 inh: -1.47; KCNQ1 block: inactive; KCNK9 block: inactive; KCNQ1 act: inactive; KCNK3 block: inactive

Results for CN(C)C(CNS(=O)(=O)c1ccc2ccccc2c1)c1ccccc1 (stereo unspecified) ?
hERG rescue: -10.0; Kir21 inh: -1.48; KCNQ1 block: inactive; KCNK9 block: inactive; KCNQ1 act: inactive; KCNK3 block: inactive

Results for Cc1cc(C(=O)CSc2nnc(C3CC3)n2C2CC2)c(C)n1C(C)C ?
KCNK3 block: inactive

How did COc1cc(C(=S)N2CCOCC2)ccc1OC(=O)c1ccc([N+](=O)[O-])cc1[N+](=O)[O-] do in these assays?
hERG rescue: 5.9*; Kir21 inh: -0.01; KCNQ1 block: inactive; KCNK9 block: inactive; KCNQ1 act: inactive; KCNK3 block: inactive

What do the screens show for `O=C(CSc1nccn1-c1ccccc1)NO`?
hERG rescue: -13.1; Kir21 inh: 0.02; KCNQ1 block: inactive; KCNK9 block: inactive; KCNQ1 act: inactive; KCNK3 block: inactive
